Tests used:
[1] = Compound was evaluated for the half life; type: ADME
In short: (§1)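 Porcine liver esterase (PLE), about 1 unit/mL, incubated with the model prodrug in 0.05 M phosphate buffer at pH 7.4 and 37 ± 0.5 °C. Amine release was followed by UV. The pseudo-first-order rate constant (kobs, min⁻¹) and the half-life (min) are reported.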

[2] = organism: Sus scrofa; experiment: Pseudo first order rate constant to release model amine drug after esterase catalyzed hydrolysis at an enzyme concentration of 1 unit/mL; in short: as §1

half-life [1] [min]	K obs x10e2 [2] [min⁻¹]	Compound
32.5	2.13	CC(=O)Oc1ccccc1/C=C\C(=O)N(C)Cc1ccccc1
18.8	3.7	CCN(CC)C(=O)/C=C\c1c(C)cc(C)cc1OC(C)=O
188	0.37	CCN(CC)C(=O)/C=C\c1ccccc1OC(C)=O
6.3	11	CC(=O)Oc1cc(C)cc(C)c1/C=C\C(=O)N(C)Cc1ccccc1
4.8	14.4	CC(=O)Oc1c(C)ccc(C)c1/C=C\C(=O)N(C)Cc1ccccc1
11.4	6.1	CCN(CC)C(=O)/C=C\c1c(C)ccc(C)c1OC(C)=O

Source: ChEMBL document CHEMBL1131767, “Substituted coumarins as esterase-sensitive prodrug moieties with improved release rates” (Bioorg Med Chem Lett, 1999)
